Test system: MS2 coat protein
Assay: apparent Kd, MS2 coat protein; higher = weaker binding; RNA-MaP array; theophylline 2 mM where present
Summary of the method: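 Green signal was scaled to red-channel RNA signal and control-cluster median Fmax, and the apparent Kd was taken as the median of filtered per-cluster binding-curve fits. The binding series used SNAP-549-labelled MS2 coat protein from 0.7 or 1.5 nM, doubling to 3 µM, on designs transcribed by stalled E. coli RNA polymerase on Illumina sequencing-chip clusters. Each series ran without and then with constant ligand in 100 mM Tris-HCl pH 7.5, 80 mM KCl, 4 mM MgCl2, BSA, DTT, yeast tRNA and Tween-20.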

[1] = designed as: OFF switch for theophylline, no ligand
[2] = ligand present: theophylline, designed as: OFF switch for theophylline
[3] = designed as: ON switch for theophylline, no ligand
[4] = ligand present: theophylline, designed as: ON switch for theophylline

Sequence | apparent Kd [1] [nM] | apparent Kd [2] [nM] | apparent Kd [3] [nM] | apparent Kd [4] [nM]
GCUGGGUGCGCAAGGACCUGGCGUUGCGAUACCAGCACGGUAACGUGCCCUUGGCAGCGCACAUGAGGAUCACCCAUGUGGUGCG | 24.6 | 329 | – | –
CUUGUCGUAACUGAUACCAGUGUACUGACAUGAGGAUCACCCAUGUUGGGUUUUGUUGUACACCCUUGGCAGCAGAAUCGAUAAG | 73.8 | 121 | – | –
GAUCUUGCGGGCGCCCGCAAGGUUGCGGAUACCAGCGAGAUUAAUCGCCCUUGGCAGCCGAACAUGAGGAUCACCCAUGUCGGAC | – | – | 9.62 | 15.3
ACCAUGUAAUCAGAUACCAGACAUCUUUUAAAUCAUAUUACAUGAGGAUCACCCAUGUUGGUCCCUUGGCAGCUGAAAUAUUUCA | – | – | 356 | 109
AAGGUGAUCCGUGAUACCAGCUCAACAUGAGGAUCACCCAUGUAACGGACGAAAGUCCGGAGCCCUUGGCAGCACGGUAAUAAUA | – | – | 11.2 | 11.4
GAAACGUAGGUGGAGCGGUGAAAUGGCGAUACCAGCGUGGAAACAUGCCCUUGGCAGCGUUAGAACAUGAGGAUCACCCAUGUUU | 13.3 | 58.2 | – | –
AACAUGAGGAUUGAUACCAGUCCAUGAGGAUCACAUGAGGAUCACCCAUGUGGAACAUGAGGCCCUUGGCAGCAGUACAACAUGA | – | – | 15.6 | 11
ACAUGAGGAUCACCCAUGUUCCUCUUUGAUACCAGUGAGUUGUUUCGCCCUUGGCAGCGAGUUUUUUUUUUUUUGUUUUGUUUGG | 274 | 390 | – | –
AGUAAUCUAACAGAUACCAGACGGUAUAUAACAUGAGGAUCACCCAUGUCUUGGGUGUACGUCCCUUGGCAGCUGAAAAUGAUAA | – | – | 567 | 383
AGACAUGAGGAUCACCCAUGUAGCAUGGAUACCAGAUGUAGAUUUAUCCCUUGGCAGCUGUGGUAAAGUGAUGCAUUGCUCCUAG | 37.8 | 42.2 | – | –
GUAUGGAAACAUACUAGGGUAUCGUGAGAUACCAGUACAGAAAUGUACCCUUGGCAGCUCGCGCAUACAUGAGGAUCACCCAUGU | 18.8 | 29.3 | – | –
ACAUGAGGAUCACCCAUGUUCCUCAUUGAUACCAGUGAAUUUAGACGCCCUUGGCAGCGAGUUUUUUAAGAAGAAGUUUUUUUUU | 421 | 1110 | – | –
AACCGAGGCUAUCCUCUCCGCCUAUGUGAUACCAGAAUAAUUUUAUUCCCUUGGCAGCAUGACAUGAGGAUCACCCAUGUCUCUU | – | – | 17.6 | 20.3
UAAAACAUGAGGAUCACCCAUGUAAUUGAUACCAGAGUGAUGAUCCUCCCUUGGCAGCAAAUAACGCAUUGGAAACAAUGCGAAA | – | – | 56.4 | 189
UUCAAAGGGAACGGUGCUGGUAACAGAGAUACCAGAGUAAUAAUACUCCCUUGGCAGCUCAUAACAUGAGGAUCACCCAUGUAAU | 13.4 | 16.6 | – | –
AGUACACGAACUGAUACCAGCCGGACAUGAGGAUCACCCAUGUCCUACCUCUGUUCGGUUGGCCCUUGGCAGCAGUUCGUGUACA | – | – | 81.6 | 121
UGUAACAUGAGGAUCACCCAUGUGAGUGAUACCAGACUAGUAUUAGUCCCUUGGCAGCACGUUGGGCGAGUGUAUAGUCUAUGCG | – | – | 112 | 110
AUUGCGAGUGAGUCGUGUAACGAUUCAGAUACCAGGCAUUUCGUUGUCCCUUGGCAGCUGUCUUACAUGAGGAUCACCCAUGUUA | 52.3 | 106 | – | –
UAAAACAUGAGGAUCACCCAUGUAAAUGAUACCAGAGUGAUGAUCCUCCCUUGGCAGCAUAACGCUGAUUGAUUACAAUCAGCGA | – | – | 95.9 | 267
AACAUCUGGCGUGAUACCAGCCACAUGAGGAUCACCCAUGUCAACACUCGCAAUUGCGACGGCCCUUGGCAGCACGCAUCCUCAG | – | – | 64 | 12.1
GGUAGCAGGACUGAUACCAGUCCAGCGAAUCAUACGACGCAACAUGAGGAUCACCCAUGUGACCCUUGGCAGCAGUCUGCUACCG | – | – | 25.4 | 12.8
ACGACGCAUAGUGAUACCAGUAGAACAUGAGGAUCACCCAUGUCUGUGGCGCUCCGCCUCUGCCCUUGGCAGCACUAUGCGUCAG | – | – | 12.4 | 18.6
UGGCAGGAGUGAUCCUCCUGCCAAGGUGAUACCAGCAUCGAAAGAUGCCCUUGGCAGCACCAACAUGAGGAUCACCCAUGUAAUA | – | – | 108 | 47.9
AACCGAGGCUAUCCACAAAGAAAAUGUGAUACCAGAAUAAUUUUAUUCCCUUGGCAGCAUGACAUGAGGAUCACCCAUGUGUCUU | – | – | 32.3 | 35.6
UGUAUGUGAUUUGAUACCAGUCCAACUGGUAAAACAUGAGGAUCACCCAUGUAAAAUUGGGACCCUUGGCAGCAAAUCGCAUACU | – | – | 355 | 30.1
